Test results published in PubChem BioAssay.
Records with an inconclusive call do not appear.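 The calls were made as follows, unless noted: active = cell viability at or below a set limit in both duplicate runs, the limit being the all-compound median minus 4 SD (cut at about 23% in these data, passing the limit was not always enough); inconclusive = no clear call, values can overlap the other calls; inactive = the rest.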

Assays:
[1] = OD615 S. cerevisiae growth inhibition, permissive medium, pilot counter-assay, permissive growth control for S. cerevisiae lifespan shortening project (AID 705;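 active = growth inhibition above 25% in both replicates, a cutoff set 3 SD above the mean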); conditions: OD615, 24 h, at 10 µM, active compounds read high
Method in brief: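 System: engineered DeaD yeast; Medium: permissive raffinose/galactose medium; Compound dosing: 10 µM single dose, 0.25% DMSO; Incubation: 4 h cell pre-growth, 24 h exposure at 30 °C; Technique: OD at 615 nm; Evaluation: growth inhibition from lowered OD615 after 24 h.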

[2] = Restrictive medium S. cerevisiae growth inhibition, OD615, pilot screen of yeast lifespan reduction project, restrictive growth control (AID 706;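 active = growth inhibition above a set limit, 3 SD over mean compound inhibition, in both replicates, cut at about 43% in these data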;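 also: modified DeaD lifespan yeast strain shifted to restrictive glucose medium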); conditions: OD615, 48 h, at 10 µM, active compounds read high
Method in brief: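 Material: modified S. cerevisiae; buffer or medium: CSMM-D glucose medium; doses: one concentration, 10 µM final, 0.25% DMSO; incubation: 48 h compound exposure at 30 °C; detection: optical density at 615 nm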

[3] = viability gain of MRP-1-high H69AR cells under doxorubicin, pilot screen, MRP-1 activator project, CellTiter-Glo, duplicate (AID 807;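 active = viability increase at or above a cutoff of the median across tested compounds plus 3 SD, cut at about 8.5% in these data, passing the limit was not always enough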;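 also: compound pretreatment 18-22 h then 72 h combined with doxorubicin; 0% = doxorubicin alone and 100% = vehicle without doxorubicin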); conditions: H69AR viability with doxorubicin, CellTiter-Glo luminescence; at 10 µM; active compounds read high
[4] = growth suppression of beta-catenin knockout HCT116, pilot screen, human colon tumor cells (AID 823); conditions: CellTiter-Glo, 60 h, at 10 µM, active compounds read low;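 also: 0% = wells killed by 20 µM Hyamine and 100% = untreated DMSO cell wells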
[5] = growth suppression of PTEN-deleted HCT116, pilot screen, cell-based, HCT116 clonal line, CellTiter-Glo (AID 824;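 active = viability at or below 27.92% in each of two runs, the all-compound median minus 4 SD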;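 also: 0% = 20 µM Hyamine control and 100% = vehicle cell control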); conditions: 60 h, at 10 µM, active compounds read low
[6] = inhibitors of the yeast RAM network, pilot screen, dse1pr::URA3 reporter, 5-FOA selection (AID 869;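 active = inhibition over a set limit, the all-compound mean plus 3 SD, in both replicate runs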;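 also: 0% = DMSO wells with no growth and 100% = 10 µM 1-NA-PP1 with full growth; RAM network block rescues cells from 5-FOA so hits raise OD615 growth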); conditions: S. cerevisiae dse1pr::URA3 5-FOA growth, OD615, 2 d; at 10 µM; active compounds read high; strain carries analog-sensitive mutant Cbk1 kinase
[7] = RAM signaling pathway blockade in yeast – S. cerevisiae, Pdr1DBD-CYC8 efflux-inhibited sensitized strain, primary screen (AID 1298;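 active = RAM network inhibition above 8.4% in each of two replicates, 3 SD over the compound average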;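 also: 0% = DMSO untreated cells without growth and 100% = 10 µM 1-NA-PP1 full growth; higher means more yeast growth rescued from 5-FOA killing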); conditions: S. cerevisiae cbk1-as DSE1-URA3 strain, 5-FOA growth OD615, 2 d; at 50 µM; active compounds read high

Cc1cc(C)c(NC(=O)CSc2nnc(-c3ccncc3)n2Cc2ccco2)c(Cl)c1
inactive: growth inhibition [1] 6.26% | growth inhibition [2] 12.8% | viability increase [3] -0.79% | viability [4] 98% | viability [5] 93.1% | inhibition [6] 1.79% | RAM network inhibition [7] 6.08%

COc1ccc(NC(=O)CCCC2=NS(=O)(=O)c3ccccc3N2)cc1
inactive: growth inhibition [1] -8.46% | growth inhibition [2] -7.47% | viability increase [3] -3.01% | viability [4] 103% | viability [5] 99.3% | inhibition [6] 1.23% | RAM network inhibition [7] 3.11%

OCCCc1nc2ccccc2n1CCOc1ccccc1
inactive: growth inhibition [1] -10.4% | growth inhibition [2] 12.7% | viability increase [3] -0.86% | viability [4] 88.5% | viability [5] 94.6% | inhibition [6] 0.595% | RAM network inhibition [7] 2.86%

Cc1noc(/C=C/N(C)C)c1S(=O)(=O)N1CCN(c2ccccc2)CC1
inactive: growth inhibition [1] -14.8% | growth inhibition [2] -3.67% | viability increase [3] -2.94% | viability [4] 95.9% | viability [5] 90.8% | inhibition [6] 2.37% | RAM network inhibition [7] 7.31%

O=C(NC1CCN(Cc2ccccc2)CC1)c1ccccc1F
inactive: growth inhibition [1] -3.78% | growth inhibition [2] -11.1% | viability increase [3] -1.39% | viability [4] 95% | viability [5] 98.9% | inhibition [6] 2.02% | RAM network inhibition [7] -0.41%

C=CCn1c(=N)c(C(=O)NCCCOC)cc2c(=O)n3cccc(C)c3nc21
inactive: growth inhibition [1] 2.23% | growth inhibition [2] 0.115% | viability increase [3] -2.3% | viability [4] 83.8% | viability [5] 88.5% | inhibition [6] 0.4% | RAM network inhibition [7] -0.47%

COc1cccc(C2CC(c3ccccc3)Nc3nc(N)nn32)c1 (stereo not drawn)
inactive: growth inhibition [1] -2.81% | growth inhibition [2] 7.94% | viability increase [3] 0.44% | viability [4] 94.9% | viability [5] 93.5% | inhibition [6] 1.83% | RAM network inhibition [7] 3.16%

c1ccc(N(c2ccccc2)c2nc(N3CCOCC3)nc(N3CCOCC3)n2)cc1
inactive: growth inhibition [1] 4.5% | growth inhibition [2] -1.27% | viability increase [3] -3.09% | viability [4] 92.2% | viability [5] 89.9% | inhibition [6] 4.5% | RAM network inhibition [7] 3.75%

COc1ccc(C(=O)OCCN2C(=O)c3ccccc3C2=O)cc1
inactive: growth inhibition [1] -3.96% | growth inhibition [2] -5.23% | viability increase [3] -0.3% | viability [4] 100% | viability [5] 93.7% | inhibition [6] 0.645% | RAM network inhibition [7] 7.05%

O=C1CCCC/C1=C\Nc1ccc(Cl)cn1
inactive: growth inhibition [1] -4.26% | growth inhibition [2] 1.26% | viability increase [3] 1.58% | viability [4] 98.1% | viability [5] 95% | inhibition [6] 2.25% | RAM network inhibition [7] -1.13%

O=C1CC2CS(=O)(=O)CC2N1C1CCCCC1 (stereo not drawn)
inactive: growth inhibition [1] -8.38% | growth inhibition [2] -13.2% | viability increase [3] -0.5% | viability [4] 107% | viability [5] 96% | inhibition [6] 0.495% | RAM network inhibition [7] 2.85%

COc1cccc(-c2cc(C(=O)N3CCN(c4ncccn4)CC3)c3ccccc3n2)c1
inactive: growth inhibition [1] 0.09% | growth inhibition [2] -2.04% | viability increase [3] -6.25% | viability [4] 62% | viability [5] 64% | inhibition [6] 1.14% | RAM network inhibition [7] -0.21%

O=C(CCCn1c(=O)[nH]c2ccccc2c1=O)N1CCN(c2ccccn2)CC1
inactive: growth inhibition [1] -3.37% | growth inhibition [2] -16.9% | viability increase [3] -3.43% | viability [4] 98.3% | viability [5] 96.2% | inhibition [6] 2.37% | RAM network inhibition [7] 3.32%

CCCN1Cc2cccc(C(=O)N3CCN(c4cc(Cl)ccc4C)CC3)c2C1=O
inactive: growth inhibition [1] 1.4% | growth inhibition [2] -10.8% | viability increase [3] -0.17% | viability [4] 70.5% | viability [5] 66.7% | inhibition [6] 0.375% | RAM network inhibition [7] 1.65%

O=C(CSc1nc2cc(Cl)ccc2s1)c1ccco1
inactive: growth inhibition [1] -10.9% | growth inhibition [2] 11.2% | viability increase [3] -4.44% | viability [4] 95% | viability [5] 93.8% | inhibition [6] -0.07% | RAM network inhibition [7] -1.19%

CCOC(=O)C(C)c1nn(C)c(=O)c2ccccc12 (stereo not drawn)
inactive: growth inhibition [1] -3.15% | growth inhibition [2] -5.69% | viability increase [3] -2.34% | viability [4] 97.4% | viability [5] 92.7% | inhibition [6] 1.42% | RAM network inhibition [7] 1.72%

COc1ccccc1N1CCN(C(=O)CCCC2=NS(=O)(=O)c3ccccc3N2)CC1
inactive: growth inhibition [1] 0.08% | growth inhibition [2] -12.7% | viability increase [3] -4.95% | viability [4] 97.3% | viability [5] 92.4% | inhibition [6] 1.4% | RAM network inhibition [7] -0.58%

O=C(Nc1c(F)c(F)c(F)c(F)c1F)C1CCCCC1
inactive: growth inhibition [1] -1.42% | growth inhibition [2] -6.55% | viability increase [3] -1.05% | viability [4] 80% | viability [5] 89.2% | inhibition [6] 0.88% | RAM network inhibition [7] 7.02%

O=S(=O)(NCc1cccnc1)c1ccc(Cl)c(Cl)c1
inactive: growth inhibition [1] -0.945% | growth inhibition [2] -19.6% | viability increase [3] -0.3% | viability [4] 98.9% | viability [5] 93.8% | inhibition [6] 0.75% | RAM network inhibition [7] 4.18%

CC1Cc2nc(SCC(=O)N3CCOCC3)n(-c3ccccc3)c(=O)c2S1 (stereo not drawn)
inactive: growth inhibition [1] -10.7% | growth inhibition [2] -11.7% | viability increase [3] -0.68% | viability [4] 111% | viability [5] 104% | inhibition [6] 0.16% | RAM network inhibition [7] 0.95%

CCOc1ccc(N(CC(=O)N2CCCC2)S(=O)(=O)c2c(C)noc2C)cc1
inactive: growth inhibition [1] -10.4% | growth inhibition [2] 3.47% | viability increase [3] -1.24% | viability [4] 98.3% | viability [5] 95.6% | inhibition [6] 1.08% | RAM network inhibition [7] 10.7%

O=C(NCCC1=CCCCC1)c1ccc2c(=O)n3c(nc2c1)CCCCC3
inactive: growth inhibition [1] -10.1% | growth inhibition [2] -2.77% | viability increase [3] -1.07% | viability [4] 89.6% | viability [5] 97.8% | inhibition [6] -0.66% | RAM network inhibition [7] 0.26%

COc1ccc(OC)c(C(C)NC(=O)c2ccco2)c1 (stereo not drawn)
inactive: growth inhibition [1] -6.2% | growth inhibition [2] 2.66% | viability increase [3] -5.99% | viability [4] 40.8% | viability [5] 35.4% | inhibition [6] 0.005% | RAM network inhibition [7] 0.72%

CCOc1ccc2[nH]c(C)c(CN(C)C)c(=O)c2c1
inactive: growth inhibition [1] 1.46% | growth inhibition [2] 9.84% | viability increase [3] -1.41% | viability [4] 99.4% | viability [5] 95.1% | inhibition [6] -0.27% | RAM network inhibition [7] 4.03%
